# From ChEMBL document CHEMBL1156153, “Novel benzofuran-3-one indole inhibitors of PI3 kinase-alpha and the mammalian target of rapamycin: hit to lead studies” (Bioorg Med Chem Lett, 2010)
# Assays:
# [1] = Aqueous solubility at pH 7.4; format: physicochemical
# Procedure, shortened: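 Aqueous solubility measured at pH 7.4, reported in µg/mL.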
# PC-3 = test: Antiproliferative activity against human PC3 cells; format: functional, cell-based
# Procedure, shortened: (§1)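 Cell growth density monitored in Caco-2 (epithelial colorectal adenocarcinoma), LoVo (colon carcinoma) and PC3MM2/PC3 (prostate cancer) cultures; IC50 from means of two experiments.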
# [2] = target: Phosphatidylinositol 4,5-bisphosphate 3-kinase catalytic subunit alpha isoform (Homo sapiens, UniProt P42336); test: Inhibition of PI3Kalpha
# Caco-2 = test: Antiproliferative activity against human Caco-2 cells; format: functional, cell-based; procedure, shortened: as §1
# CYP3A4 = CYP3A4 (Homo sapiens, UniProt P08684); test: Inhibition of CYP3A4 at 3 uM; format: ADME
# LoVo = test: Antiproliferative activity against human LoVo cells; format: functional, cell-based; procedure, shortened: as §1
# [3] = target: Phosphatidylinositol 4,5-bisphosphate 3-kinase catalytic subunit gamma isoform (Homo sapiens, UniProt P48736); test: Inhibition of PI3Kgamma
# Procedure, shortened: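 Fluorescence polarization assays for PI3K-α (p110α) and PI3K-γ (p110γ) monitored PIP3 production.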
# [4] = target: Serine/threonine-protein kinase mTOR (Homo sapiens, UniProt P42345); test: Inhibition of mTOR
# Procedure, shortened: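 DELFIA-format mTOR kinase assay monitoring phosphorylation of His6-S6K substrate.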
# [5] = Inhibition of PI3K in human PC3 cells assessed as inhibition AKT phosphorylation after 6 hrs by densitometry; format: cell-based; details: PC-3, 6 h
# Procedure, shortened: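 PC-3 prostate cancer cells exposed to DMSO, 10 µM […] as positive control, or graded doses of test agent for 6 h. Lysates immunoblotted for Akt phosphorylated at Thr308 and for p-4EBP1. Inhibition assessed by densitometry of the p-Akt blots.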
# Chain of Phosphatidylinositol 4,5-bisphosphate 3-kinase catalytic subunit gamma isoform (P48736 whole entry, canonical isoform): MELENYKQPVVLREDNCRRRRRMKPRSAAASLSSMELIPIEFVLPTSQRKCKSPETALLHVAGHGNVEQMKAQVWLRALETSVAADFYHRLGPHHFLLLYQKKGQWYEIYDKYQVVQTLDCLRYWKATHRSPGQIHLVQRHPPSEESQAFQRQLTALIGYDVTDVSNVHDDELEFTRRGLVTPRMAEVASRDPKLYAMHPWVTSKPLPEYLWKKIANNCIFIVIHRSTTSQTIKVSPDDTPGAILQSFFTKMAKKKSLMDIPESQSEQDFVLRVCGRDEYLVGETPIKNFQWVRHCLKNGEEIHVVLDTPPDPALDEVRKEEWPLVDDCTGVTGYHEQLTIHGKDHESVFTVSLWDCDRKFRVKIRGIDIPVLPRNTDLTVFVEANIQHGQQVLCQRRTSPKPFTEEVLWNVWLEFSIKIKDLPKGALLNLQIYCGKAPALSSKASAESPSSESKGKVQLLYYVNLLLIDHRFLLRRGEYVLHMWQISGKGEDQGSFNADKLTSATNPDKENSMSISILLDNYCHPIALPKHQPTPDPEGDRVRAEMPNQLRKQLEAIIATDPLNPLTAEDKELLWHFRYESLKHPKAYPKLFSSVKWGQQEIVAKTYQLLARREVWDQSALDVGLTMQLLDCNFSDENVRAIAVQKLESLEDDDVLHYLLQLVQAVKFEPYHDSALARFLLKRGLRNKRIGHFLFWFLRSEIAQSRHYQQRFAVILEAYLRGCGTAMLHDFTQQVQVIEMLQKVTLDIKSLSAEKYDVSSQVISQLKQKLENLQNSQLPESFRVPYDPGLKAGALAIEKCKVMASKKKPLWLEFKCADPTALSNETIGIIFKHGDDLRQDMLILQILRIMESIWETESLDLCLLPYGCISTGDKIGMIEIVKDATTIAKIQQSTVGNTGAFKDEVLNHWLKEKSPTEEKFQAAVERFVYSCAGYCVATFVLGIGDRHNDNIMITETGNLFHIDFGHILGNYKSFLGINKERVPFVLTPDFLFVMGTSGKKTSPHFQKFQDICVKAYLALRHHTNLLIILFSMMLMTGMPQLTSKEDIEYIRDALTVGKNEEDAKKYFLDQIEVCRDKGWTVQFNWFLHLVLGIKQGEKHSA
# Chain of Phosphatidylinositol 4,5-bisphosphate 3-kinase catalytic subunit alpha isoform (P42336 whole entry, canonical isoform): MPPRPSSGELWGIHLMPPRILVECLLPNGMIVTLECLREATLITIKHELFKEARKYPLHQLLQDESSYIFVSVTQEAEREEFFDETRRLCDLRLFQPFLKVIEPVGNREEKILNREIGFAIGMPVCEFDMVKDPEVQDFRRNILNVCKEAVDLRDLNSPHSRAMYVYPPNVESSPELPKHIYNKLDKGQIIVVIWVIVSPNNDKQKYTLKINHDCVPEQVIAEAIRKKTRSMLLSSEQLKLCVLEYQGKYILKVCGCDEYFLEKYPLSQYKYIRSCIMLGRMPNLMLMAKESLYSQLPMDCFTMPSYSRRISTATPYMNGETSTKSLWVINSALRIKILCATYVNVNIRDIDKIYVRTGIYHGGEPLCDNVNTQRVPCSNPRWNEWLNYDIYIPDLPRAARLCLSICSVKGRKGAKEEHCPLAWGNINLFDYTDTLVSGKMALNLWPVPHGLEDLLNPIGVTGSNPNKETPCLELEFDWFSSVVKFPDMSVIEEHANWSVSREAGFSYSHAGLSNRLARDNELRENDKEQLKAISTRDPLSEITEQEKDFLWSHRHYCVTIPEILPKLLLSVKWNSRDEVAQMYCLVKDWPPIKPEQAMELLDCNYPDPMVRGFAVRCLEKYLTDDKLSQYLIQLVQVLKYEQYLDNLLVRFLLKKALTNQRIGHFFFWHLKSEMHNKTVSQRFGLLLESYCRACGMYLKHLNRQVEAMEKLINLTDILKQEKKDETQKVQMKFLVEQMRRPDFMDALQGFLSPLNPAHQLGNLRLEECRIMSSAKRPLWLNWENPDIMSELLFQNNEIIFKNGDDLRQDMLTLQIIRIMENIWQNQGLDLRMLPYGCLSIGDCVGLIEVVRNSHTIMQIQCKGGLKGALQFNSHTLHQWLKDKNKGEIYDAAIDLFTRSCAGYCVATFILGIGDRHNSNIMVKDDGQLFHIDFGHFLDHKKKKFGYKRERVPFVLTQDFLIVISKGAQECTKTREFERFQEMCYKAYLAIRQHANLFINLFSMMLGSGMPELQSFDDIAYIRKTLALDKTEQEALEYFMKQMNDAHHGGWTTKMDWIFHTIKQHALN
# Chain of CYP3A4 (P08684 whole entry): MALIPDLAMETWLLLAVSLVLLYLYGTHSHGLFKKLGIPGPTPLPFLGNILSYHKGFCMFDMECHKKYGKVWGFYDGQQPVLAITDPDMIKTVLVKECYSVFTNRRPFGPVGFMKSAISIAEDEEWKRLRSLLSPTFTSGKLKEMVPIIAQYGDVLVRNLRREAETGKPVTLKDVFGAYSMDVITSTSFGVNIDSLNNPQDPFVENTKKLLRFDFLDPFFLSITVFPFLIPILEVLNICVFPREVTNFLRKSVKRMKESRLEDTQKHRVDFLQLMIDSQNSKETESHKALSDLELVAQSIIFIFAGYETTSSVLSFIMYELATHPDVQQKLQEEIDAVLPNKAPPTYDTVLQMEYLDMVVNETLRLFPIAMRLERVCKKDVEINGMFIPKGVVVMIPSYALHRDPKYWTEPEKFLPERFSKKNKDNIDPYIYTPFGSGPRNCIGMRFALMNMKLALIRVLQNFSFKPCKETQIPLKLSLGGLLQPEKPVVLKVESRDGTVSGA
Structure (SMILES),solubility [1] [µg/mL],IC50 (PC-3) [nM],IC50 [2] [nM],IC50 (Caco-2) [µM],inhibition at 3 µM (CYP3A4) [%],IC50 (LoVo) [µM],IC50 [3] [nM],IC50 [4] [nM],IC50 [5] [nM]
Cc1[nH]c2ccc(Br)cc2c1/C=C1\Oc2cc(O)cc(O)c2C1=O,1,–,–,–,–,–,–,–,–
COc1ccc2[nH]c(C)c(/C=C3\Oc4cc(O)cc(O)c4C3=O)c2c1,1,4000,3,9,79,3.6,25,3,–
O=C1/C(=C/c2c(-c3ccccc3)[nH]c3ccccc23)Oc2cc(O)cc(O)c21,1,–,1030,–,–,–,2780,130,–
O=C1/C(=C/c2c(-c3ccccn3)[nH]c3ccccc23)Oc2cc(O)cc(O)c21,3,–,3650,–,–,–,–,22,–
O=C1/C(=C/c2c(-c3ccc(F)cc3)[nH]c3ccccc23)Oc2cc(O)cc(O)c21,1,–,–,–,–,–,–,–,–
COc1ccc2c(c1)c(/C=C1\Oc3cc(O)cc(O)c3C1=O)c(C)n2C,1,1300,7,7.2,75,2.5,54,4,–
O=C1/C(=C/c2c(-c3ccc4ccccc4c3)[nH]c3ccccc23)Oc2cc(O)cc(O)c21,1,–,–,–,–,–,–,–,–
COc1ccc2c(c1)c(/C=C1\Oc3cc(O)cc(O)c3C1=O)c(C)n2CCN1CCOCC1,6,1500,11,2,64,2.3,155,9,–
COc1ccc2[nH]c(-c3ccccc3)c(/C=C3\Oc4cc(O)cc(O)c4C3=O)c2c1,–,800,–,2.1,77,1.2,11,10,385
Cn1c(-c2ccccc2)c(/C=C2\Oc3cc(O)cc(O)c3C2=O)c2ccccc21,2,–,2670,–,–,–,–,96,–
COc1ccc2c(c1)c(/C=C1\Oc3cc(O)cc(O)c3C1=O)c(C)n2CCN1CCN(C)CC1,30,2400,5,4.7,–,2.2,473,11,–
COc1ccc2c(c1)c(/C=C1\Oc3cc(O)cc(O)c3C1=O)c(C)n2CCN(C)C,1,1800,9,2.8,–,1.7,283,18,–
COc1ccc2c(c1)c(/C=C1\Oc3cc(O)cc(O)c3C1=O)cn2CCCN(C)C,32,–,40,–,–,–,2420,2120,–
Cn1cc(/C=C2\Oc3cc(O)cc(O)c3C2=O)c2ccccc21,2,–,–,–,–,–,–,800,–
O=C1/C(=C/c2c[nH]c3ccc(Cl)cc23)Oc2cc(O)cc(O)c21,1,–,–,–,–,–,–,–,–
COc1ccc2c(c1)c(/C=C1\Oc3cc(O)cc(O)c3C1=O)cn2CCCN1CCN(CCO)CC1,25,–,37,–,–,–,1360,1650,–
COc1ccc2c(c1)c(/C=C1\Oc3cc(O)cc(O)c3C1=O)c(C)n2CCCN(C)C,32,2800,–,9.3,–,5.7,404,118,–
O=C1/C(=C/c2c(-c3ccc(Cl)cc3)[nH]c3ccccc23)Oc2cc(O)cc(O)c21,1,–,–,–,–,–,–,–,–
COc1ccc2[nH]cc(/C=C3\Oc4cc(O)cc(O)c4C3=O)c2c1,12,–,–,–,58,–,–,–,–
COc1ccc2c(c1)c(/C=C1\Oc3cc(O)cc(O)c3C1=O)c(C)n2CCCN1CCOCC1,1,2400,8,4.7,68,4.6,76,18,–
COc1ccc2c(c1)c(/C=C1\Oc3cc(O)cc(O)c3C1=O)cn2CCCN1CCOCC1,3,–,42,–,42,–,646,430,–
COc1ccc2[nH]c(-c3cccnc3)c(/C=C3\Oc4cc(O)cc(O)c4C3=O)c2c1,1,1900,1,7.5,57,4.7,9,1,–
COc1ccc2c(c1)c(/C=C1\Oc3cc(O)cc(O)c3C1=O)cn2C,1,–,106,–,–,–,587,62,–
COc1ccc2c(c1)c(/C=C1\Oc3cc(O)cc(O)c3C1=O)c(C)n2CCCN1CCN(C)CC1,10,9500,15,10,–,7.5,402,153,–
COc1ccc2c(c1)c(/C=C1\Oc3cc(O)cc(O)c3C1=O)c(C)n2CCCN1CCN(CCO)CC1,36,10000,6,10,–,10,109,108,–
O=C1/C(=C/c2c[nH]c3ccccc23)Oc2cc(O)cc(O)c21,14,–,6750,–,–,–,–,9200,–
